The species entered for assay [1] is Rattus norvegicus. The assay can be described thus: Compound was tested for [Ca2+] overload inhibitory activity in the veratridine-induced [Ca2+] overload model of rat cardiac myocytes. The class given is functional, organism-based. Put shortly: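 Ventricular myocytes isolated from male Sprague–Dawley rats (300–500 g) by enzyme perfusion; rod-shaped cells exposed to compound 30 min, then 50 μg/mL veratridine added. Survival judged by cell shape 5 min later. Value is molar concentration inhibiting cell death by >80%; 2–8 experiments, >50 rod-shaped myocytes each.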

For assay [2], the species on record is Rattus norvegicus. The assay can be described thus: Compound was tested in vitro for [Ca2+] antagonistic activity in K+-depolarized isolated rat aorta. The class given is functional. Summed up: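 Thoracic aorta rings (2–3 mm) from male Sprague–Dawley rats (350–550 g), isometric tension in Krebs–Henseleit pH 7.4, 37 °C, 95% O2/5% CO2, 2 g resting tension. After a priming 30 mM K+ contraction and washout, second 30 mM K+ contraction; compound added cumulatively in half-log steps. IC50 = concentration relaxing contraction to 50%; mean ± SE, 2–8 experiments.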

The test system of a further assay is Canis familiaris. The experiment in a line: Effect on coronary blood flow (CBF) by intravenous administration of compound in anesthetized dogs. The format is functional, Canis lupus familiaris. Also on record: concentration or dose not given beside the values. Put shortly: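 Male beagles (9–14 kg) under pentobarbital (35 mg/kg iv, then 3–5 mg/kg/h infusion), artificially ventilated, left thoracotomy. Compound given iv via cephalic vein at […]. Coronary blood flow change expressed as maximal percent change from pre-dose value; mean ± SE from 5–6 dogs or a single experiment.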

The species named for assay [3] is Oryctolagus cuniculus. The experiment in a line: in vitro inhibitory activity on soybean lipoxygenase-induced lipid peroxidations of rabbit low-density lipoprotein (LDL) at 5 uM dosage. The class given is functional, organism-based. Summed up:
(§1)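 Rabbit LDL (Havel method) with compound, oxidised by soybean lipoxygenase type-1S (40 μg/mL final) for 24 h at 37 °C in CO2 incubator. LDL fraction separated by gel-permeation chromatography; fluorescence read at ex 360/em 430 nm. Expressed as percent of control.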

The species entered for assay [4] is Oryctolagus cuniculus. The assay can be described thus: in vitro inhibitory activity on soybean lipoxygenase-induced lipid peroxidations of rabbit low-density lipoprotein (LDL) at 0.5 uM dosage. The class given is functional. Summed up:
as §1

For assay [5], the species on record is Oryctolagus cuniculus. The experiment in a line: In vitro inhibitory activity on soybean lipoxygenase-induced lipid peroxidations of rabbit low-density lipoprotein (LDL) at 5 uM dosage. The format is functional, organism-based. Put shortly: as §1
Assay [6] is filed under the species Oryctolagus cuniculus. The assay can be described thus: In vitro inhibitory activity on soybean lipoxygenase-induced lipid peroxidations of rabbit low-density lipoprotein (LDL) at 0.5 uM dosage. The class given is functional. Summed up: as §1

The results in this text go back to ChEMBL document CHEMBL1132344, “Novel calcium antagonists with both calcium overload inhibition and antioxidant activity. 2. Structure-activity relationships of thiazolidinone derivatives” (J Med Chem, 1999).

What is called IC50 is the concentration that gives 50% inhibition.

Bounds are passed on as bounds.

Regarding `CN(CCCN1C(=O)CSC1c1cc(C(C)(C)C)c(O)c(C(C)(C)C)c1)CCOc1ccc2c(c1)OCO2` (single isomer, unassigned; (+)) [listing 1 of 2 here], the IC50 in the assay filed under Rattus norvegicus [1] is 320 nM; in the assay listed under Rattus norvegicus [2] it was 340 nM. For the same compound, the CBF increasing activity with Canis familiaris was 16%.
With `COc1c(C(C)(C)C)cc(C2SCC(=O)N2CCCN(C)CCOc2ccc3c(c2)OCO3)cc1C(C)(C)C` (stereo not drawn), the LDL oxidation in the assay filed under Oryctolagus cuniculus [3] was 39.7%; in the assay listed under Oryctolagus cuniculus [4], 91.6%. In addition, the IC50 in the assay filed under Rattus norvegicus [1] (Rattus norvegicus) was 1000 nM; in the assay filed under Rattus norvegicus [2] (Rattus norvegicus, Aorta) it was 36 nM.
Consider `CN(CCCCOc1ccc2c(c1)OCO2)CCCN1C(=O)CSC1c1cc(C(C)(C)C)c(O)c(C(C)(C)C)c1` (stereo not drawn), for which the IC50 was determined as 320 nM in the assay listed under Rattus norvegicus [1] (Rattus norvegicus) and 200 nM in the assay filed under Rattus norvegicus [2] (Rattus norvegicus, Aorta).
Turning to `Cc1cc(C2SCC(=O)N2CCCN(C)CCOc2ccc3c(c2)OCO3)cc(C)c1O` (stereo not drawn), the IC50 in the assay listed under Rattus norvegicus [2] (Rattus norvegicus, Aorta) turned out to be 2300 nM.
Consider `CN(CCCN1C(=O)CSC1c1ccc(O)cc1)CCOc1ccc2c(c1)OCO2` (stereo not drawn), for which the midpoint of inhibition in the assay filed under Rattus norvegicus [2] (Rattus norvegicus, Aorta), the IC50, lay at 2600 nM.
In the assay listed under Rattus norvegicus [2] (Rattus norvegicus, Aorta), `COc1cc(C2SCC(=O)N2CCCN(C)CCOc2ccc3c(c2)OCO3)cc(OC)c1O` (stereo not drawn) gave an IC50 of 4100 nM.
Still for that read-out and setting: as for `CN(CCCN1C(=O)CSC1c1ccc(O)c(C(C)(C)C)c1)CCOc1ccc2c(c1)OCO2` (stereo not drawn), the figure is 560 nM; as for `CCc1cc(C2SCC(=O)N2CCCN(C)CCOc2ccc3c(c2)OCO3)cc(CC)c1O` (stereo not drawn), 320 nM.
In turn, `Cc1cc(C2SCC(=O)N2CCCN(C)CCOc2ccc3c(c2)OCO3)cc(C(C)(C)C)c1O` (stereo not drawn) had an IC50 in the assay filed under Rattus norvegicus [2] (Rattus norvegicus, Aorta) of 280 nM.
In the assay listed under Rattus norvegicus [2], `CN(CCCN1C(=O)CSC1c1cc(C(C)(C)C)c(O)c(C(C)(C)C)c1)CCOc1ccc2c(c1)OCO2` (stereo in doubt; 1) [listing 1 of 2 here] had an IC50 of 62 nM. Further, the CBF increasing activity with Canis familiaris is 96%.
In the case of `CN(CCCN1C(=O)CSC1c1cc(C(C)(C)C)c(O)c(C(C)(C)C)c1)CCOc1ccc2c(c1)OCO2` (single isomer, unassigned; (-)) [listing 1 of 2 here], the IC50 in the assay filed under Rattus norvegicus [1] was found to be 320 nM; in the assay listed under Rattus norvegicus [2] it was 33 nM. Also, in the assay with Canis familiaris, the CBF increasing activity is 117%.
Take `CC(C)N(CCCN1C(=O)CSC1c1cc(C(C)(C)C)c(O)c(C(C)(C)C)c1)CCOc1ccc2c(c1)OCO2` (stereo not drawn): the IC50 was found to be 1000 nM in the assay listed under Rattus norvegicus [1] (Rattus norvegicus) and 450 nM in the assay filed under Rattus norvegicus [2] (Rattus norvegicus, Aorta).
On to `Cc1c(C)c2c(c(C)c1O)CC[C@@](C)(CCC[C@H](C)CCC[C@H](C)CCCC(C)C)O2` [ALPHA-TOCOPHEROL], for which the IC50 in the assay listed under Rattus norvegicus [1] (Rattus norvegicus) stood at 13200 nM; in the assay listed under Rattus norvegicus [2] (Rattus norvegicus, Aorta) it was 60200 nM.
As for `CCN(CCCN1C(=O)CSC1c1cc(C(C)(C)C)c(O)c(C(C)(C)C)c1)CCOc1ccc2c(c1)OCO2` (stereo not drawn), the values for the LDL oxidation in the assay listed under Oryctolagus cuniculus [3] and in the assay filed under Oryctolagus cuniculus [4] were 6.4% and 16.8%, respectively. The IC50 in the assay filed under Rattus norvegicus [1] (Rattus norvegicus) stood at 320 nM; in the assay listed under Rattus norvegicus [2] (Rattus norvegicus, Aorta) it was 63 nM. Also, the CBF increasing activity with Canis familiaris turned out to be 52%.
With `CN(CCCN1C(=O)CSC1c1cc(C(C)(C)C)c(O)c(C(C)(C)C)c1)CCOc1ccc2c(c1)OCO2` (stereo in doubt; 1) [listing 2 of 2 here], the LDL oxidation in the assay filed under Oryctolagus cuniculus [5] was 3%; in the assay listed under Oryctolagus cuniculus [6] it was 12.9%.
`CN(CCCN1C(=O)C[S+]([O-])C1c1cc(C(C)(C)C)c(O)c(C(C)(C)C)c1)CCOc1ccc2c(c1)OCO2` (stereo not drawn) gave an IC50 in the assay filed under Rattus norvegicus [2] (Rattus norvegicus, Aorta) of 790 nM.
Turning to `Cc1cc(C(C)(C)C)c(O)c(C(C)(C)C)c1` [BUTYLATED HYDROXYTOLUENE], the IC50 in the assay filed under Rattus norvegicus [1] (Rattus norvegicus) amounted to 900 nM; in the assay listed under Rattus norvegicus [2] (Rattus norvegicus, Aorta), 19700 nM.
`CN(CCCN1C(=S)CSC1c1cc(C(C)(C)C)c(O)c(C(C)(C)C)c1)CCOc1ccc2c(c1)OCO2` (stereo not drawn): the LDL oxidation was determined as 11.3% in the assay filed under Oryctolagus cuniculus [3] and 22.8% in the assay listed under Oryctolagus cuniculus [4]. Besides, half-maximal inhibition in the assay listed under Rattus norvegicus [2] (Rattus norvegicus, Aorta) (IC50) required 160 nM.
As for `CN(CCCCN1C(=O)CSC1c1cc(C(C)(C)C)c(O)c(C(C)(C)C)c1)CCOc1ccc2c(c1)OCO2` (stereo not drawn), the IC50 in the assay listed under Rattus norvegicus [1] (Rattus norvegicus) came out at 1000 nM; in the assay listed under Rattus norvegicus [2] (Rattus norvegicus, Aorta), 210 nM.
Consider `CN(CCCOc1ccc2c(c1)OCO2)CCCN1C(=O)CSC1c1cc(C(C)(C)C)c(O)c(C(C)(C)C)c1` (stereo not drawn), for which the LDL oxidation in the assay filed under Oryctolagus cuniculus [3] turned out to be 3.9%; in the assay listed under Oryctolagus cuniculus [4], 16.4%. The IC50 in the assay filed under Rattus norvegicus [1] (Rattus norvegicus) turned out to be 320 nM; in the assay listed under Rattus norvegicus [2] (Rattus norvegicus, Aorta), 78 nM. For the same compound, the CBF increasing activity in the assay with Canis familiaris worked out at 23%.
On to `CC(C)(C)c1cc(C2SCC(=O)N2CCCN(CCO)CCOc2ccc3c(c2)OCO3)cc(C(C)(C)C)c1O` (stereo not drawn), for which, in the assay filed under Rattus norvegicus [2] (Rattus norvegicus, Aorta), half-maximal inhibition (IC50) was put at 320 nM.
Same read-out and setting: the figure for `Cc1cc(C2SCC(=O)N2CCCN(C)CCOc2ccc3c(c2)OCO3)c(C)c(C)c1O` (stereo not drawn) is 630 nM.
Regarding `CN(CCOc1ccc2c(c1)OCO2)CCN1C(=O)CSC1c1cc(C(C)(C)C)c(O)c(C(C)(C)C)c1` (stereo not drawn), the IC50 in the assay listed under Rattus norvegicus [2] (Rattus norvegicus, Aorta) came out at 360 nM.
Compound `CN(CCCCCN1C(=O)CSC1c1cc(C(C)(C)C)c(O)c(C(C)(C)C)c1)CCOc1ccc2c(c1)OCO2` (stereo not drawn) returned an LDL oxidation in the assay listed under Oryctolagus cuniculus [3] of 5.9%. Besides, the half-inhibitory concentration (IC50) in the assay listed under Rattus norvegicus [2] (Rattus norvegicus, Aorta) came to 280 nM.
In turn, `CN(CCCN1C(=O)CSC1c1cc(Cl)c(O)c(Cl)c1)CCOc1ccc2c(c1)OCO2` (stereo not drawn) gave an IC50 in the assay listed under Rattus norvegicus [2] (Rattus norvegicus, Aorta) greater than 10000 nM.
For the compound `CC(C)(C)c1cc(C2SCC(=O)N2CCCNCCOc2ccc3c(c2)OCO3)cc(C(C)(C)C)c1O` (stereo not drawn), the IC50 in the assay listed under Rattus norvegicus [1] (Rattus norvegicus) came to 1000 nM; in the assay listed under Rattus norvegicus [2] (Rattus norvegicus, Aorta), 160 nM.
Regarding `CN(CCCN1C(=O)CSC1c1cc(C(C)(C)C)c(O)c(C(C)(C)C)c1)CCOc1ccc2c(c1)OCO2` (single isomer, unassigned; (-)) [listing 2 of 2 here], the LDL oxidation in the assay listed under Oryctolagus cuniculus [3] worked out at 3.9%; in the assay filed under Oryctolagus cuniculus [4], 16.4%.
Consider `CC(C)c1cc(C2SCC(=O)N2CCCN(C)CCOc2ccc3c(c2)OCO3)cc(C(C)C)c1O` (stereo not drawn), for which the IC50 is 320 nM in the assay filed under Rattus norvegicus [1] (Rattus norvegicus) and 140 nM in the assay listed under Rattus norvegicus [2] (Rattus norvegicus, Aorta).
Turning to `CN(CCCN1C(=O)CSC1c1cc(C(C)(C)C)c(O)c(C(C)(C)C)c1)CCOc1ccc2c(c1)OCO2` (single isomer, unassigned; (+)) [listing 2 of 2 here], the figures for the LDL oxidation in the assay listed under Oryctolagus cuniculus [3] and in the assay listed under Oryctolagus cuniculus [4] were 5.9% and 13.5%, respectively.
Turning to `COc1ccc([C@@H]2Sc3ccccc3N(CCN(C)C)C(=O)[C@@H]2OC(C)=O)cc1` [DILTIAZEM], the LDL oxidation in the assay filed under Oryctolagus cuniculus [3] turned out to be 111%; in the assay listed under Oryctolagus cuniculus [4] it was 109%. For the same compound, the IC50 is greater than 10000 nM in the assay listed under Rattus norvegicus [1] (Rattus norvegicus) and 100 nM in the assay filed under Rattus norvegicus [2] (Rattus norvegicus, Aorta). Besides, the CBF increasing activity with Canis familiaris amounted to 86%.
